# T cruzi repl: blocks replication of Trypanosoma cruzi; T. cruzi beta-gal in NIH3T3, luminescence, 90 h; inhibition, % (test concentration not listed); hit rate 1.4% among 300,000; AID 1885;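 active = mean inhibition across valid replicates above about 55%, limit read from the data; inconclusive = mean below that limit but half or more replicates reach it; inactive = mean below it, under half of replicates reach it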;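 also: signal also drops with host cell toxicity which is not excluded here; higher percent means less beta-gal luminescence so fewer parasites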
#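 System: Mouse NIH/3T3 fibroblasts infected with β-gal-expressing T. cruzi Tulahuen C4 | Quantity: NIH/3T3 cells, 5,000 per well | Reagent: 5000 reporter trypomastigotes per well | Dosing: Compound pinned at 50 nL/well, DMSO | Schedule: 3 h host attachment, then at least 90 h co-culture | Detection: GalScreen luminescence, 60 min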
# CSC inhib: blocks cancer stem cells; cancer stem cell-like cells viability, luminescence; inhibition, % at 7.5 µM; hit rate 1.1% among 300,000; in the data active = inhibition above about 75%; inconclusive = no clear call, values can overlap the other calls; tested in HMLE shEcad cells
# CHOP UPR activ: apoptotic UPR (CHOP) activation; activation, % at 10 µM; CHO-CHOP luciferase reporter, luminescence; percent of tunicamycin response over DMSO baseline; hit rate 0.34% among 330,000;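 active = at 10 µM dose, activation of 40% or more, normalized to positive control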
#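 System: CHO-CHOP luciferase reporter cell line; amount: 500 cells/well; buffer or medium: F12 medium containing 10% fetal bovine serum; incubation: 6 h compound exposure at 37 °C after overnight seeding; measured by: luciferase luminescence after 10 min with Steady-Glo reagent; evaluation: % reporter activation, DMSO baseline versus tunicamycin full activation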
# Mdm2 MdmX PPI: disrupts the human Mdm2-MdmX interaction; hit rate 3% among 330,000; AID 485346; SaOS-2 split-luciferase Mdm2/MdmX complementation, luminescence; inhibition, % at 8 µM;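 active = inhibition of at least 50% at 8 µM in the primary screen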
# Target sequence (O15151 whole entry, looked up): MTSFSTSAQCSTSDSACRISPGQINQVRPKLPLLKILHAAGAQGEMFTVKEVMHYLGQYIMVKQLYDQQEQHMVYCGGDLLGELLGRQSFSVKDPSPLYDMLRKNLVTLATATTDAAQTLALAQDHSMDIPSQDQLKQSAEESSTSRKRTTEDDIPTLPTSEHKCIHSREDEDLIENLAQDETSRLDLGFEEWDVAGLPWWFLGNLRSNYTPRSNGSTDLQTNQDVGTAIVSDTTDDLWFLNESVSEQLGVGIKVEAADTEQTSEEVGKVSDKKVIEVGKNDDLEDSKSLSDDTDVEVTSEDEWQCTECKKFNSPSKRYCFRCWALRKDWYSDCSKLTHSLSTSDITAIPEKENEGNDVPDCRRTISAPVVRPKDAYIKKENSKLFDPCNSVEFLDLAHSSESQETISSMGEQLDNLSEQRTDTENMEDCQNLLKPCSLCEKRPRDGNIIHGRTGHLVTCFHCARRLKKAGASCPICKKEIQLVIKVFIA
# Target sequence (Q00987 whole entry, looked up): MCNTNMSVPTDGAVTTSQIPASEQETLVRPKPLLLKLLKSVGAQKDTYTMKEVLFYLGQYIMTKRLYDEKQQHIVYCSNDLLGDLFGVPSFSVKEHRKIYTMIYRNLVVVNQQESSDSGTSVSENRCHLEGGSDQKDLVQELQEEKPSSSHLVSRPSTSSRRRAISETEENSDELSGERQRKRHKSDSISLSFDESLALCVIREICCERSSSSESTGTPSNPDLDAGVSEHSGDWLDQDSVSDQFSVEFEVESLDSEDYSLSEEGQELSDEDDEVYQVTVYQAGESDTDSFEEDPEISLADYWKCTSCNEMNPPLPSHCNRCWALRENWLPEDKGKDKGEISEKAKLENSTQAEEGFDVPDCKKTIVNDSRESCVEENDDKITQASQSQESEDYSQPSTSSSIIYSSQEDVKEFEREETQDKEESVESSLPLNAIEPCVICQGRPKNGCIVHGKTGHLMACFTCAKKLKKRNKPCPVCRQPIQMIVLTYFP
# Beta cell apopt: beta cell apoptosis inhibition. INS-1E cytokine-induced death, ATP luminescence, 48 h; percent of positive-control rescue, neutral wells zero. protection from apoptosis, % (test concentration not listed). hit rate 0.8% among 300,000;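 active = Every replicate reaches about 75%, or at least half do and their mean reaches it too, limit read from the data; inconclusive = At least half of replicates reach the limit but their mean does not; inactive = Under half of replicates reach the limit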;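 also: higher means more ATP so stronger rescue from cytokine killing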
# XBP1 UPR activ: activators of adaptive arm of unfolded protein response (XBP1) | hit rate 0.33% among 330,000 | CHO-XBP1 luciferase reporter, IRE1-XBP1 UPR activation, luminescence; percent of tunicamycin response, DMSO as zero | activation, % at 20 µM;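 active = versus positive control, 20 µM dose yields 30% or more activation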
#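 Assay system: CHO-XBP1 luciferase reporter cells; Schedule: 6 h treatment, 37 °C; Detection: glow luminescence from Steady-Glo reagent; Benchmarks: high control tunicamycin 10 µg/mL final, low control DMSO vehicle only.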
# Mdm2 MdmX conf: confirmation of human Mdm2/MdmX interaction inhibitors; hit rate 55% among 10,000; shares compounds with Mdm2 MdmX PPI; Mdm2-MdmX binding, luminescent assay; inhibition, % at 8 µM; in the data active = inhibition above about 40%
# Full FLuc ctr: full-length luciferase inhibition in Mdm2/MdmX counter-screen; SaOS-2 full-length luciferase counterscreen, luminescence; inhibition, % at 8 µM; shares compounds with Mdm2 MdmX PPI; hit rate 77% among 6,200;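 active = mean inhibition at 8 µM reaching about 37%, which flags the compound as non-specific, limit read from the data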;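 also: p53-null SaOS-2 cells with luciferase driven by a doxycycline-inducible promoter; compound on cells about two nights before reading with doxycycline added after day one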
# Hits are given with their value; n = inactive; u = inconclusive; x = no result shown. An excerpt weighted towards active compounds, which were near 5% of everything screened.
SMILES,T cruzi repl,CSC inhib,CHOP UPR activ,Mdm2 MdmX PPI,Beta cell apopt,XBP1 UPR activ,Mdm2 MdmX conf,Full FLuc ctr
Cc1ccc(-n2nc3c(=O)n(CC(=O)NCCc4cccs4)nc(C)c3c2C)cc1,n,n,n,n,n,n,x,x
Cc1cccc(N2CCN(C(=O)c3c(-c4ccccc4Cl)noc3C)CC2)c1C,n,n,n,59,n,n,76,71
O=C(CN1C(=O)CCC1=O)Nc1ccc(Cc2ccc(NC(=O)CN3C(=O)CCC3=O)cc2)cc1,n,n,n,n,n,n,x,x
CCCc1cc2c(cc1NC(=O)c1ccccc1C)OCO2,n,n,n,n,n,n,x,x
CN(C)CCCN1c2ccccc2Sc2ccccc21,n,n,n,n,n,n,x,x
CCN(CC)CCN(C(=O)/C=C/c1cccs1)c1nc2ccc(C)cc2s1,n,n,n,65.1,n,n,n,x
N#Cc1c(-c2ccc3c(c2)OCO3)cc[nH]c1=O,n,n,n,n,n,n,x,x
C/C1=C\CCC2C(/C=C(\C)CC1)OC(=O)C2CN1CCCCC1 (stereo not drawn),n,n,n,60,n,n,n,x
Cc1ncc(CO)c(/C=N/Nc2ccc(C(F)(F)F)cn2)c1O,n,88.6,n,75.2,115.9,n,72.3,n
Cc1c(CN2CCC(CO)(CCOc3ccccc3)CC2)[nH]c2c(Cl)cccc12,n,n,n,87,n,n,54,64
Cc1nc(Nc2nc(CSc3nc4ccccc4[nH]3)cc(=O)[nH]2)nc2ccccc12,n,194.9,n,55.2,n,n,65.5,61.3
COc1ccc(-c2nnc3ccc(SC)nn23)cc1,n,n,n,n,n,n,x,x
Cc1ccc(N(C(=O)Cc2c[nH]c3ccccc23)C(C(=O)NC2CCCCC2)c2ccco2)cc1 (stereo not drawn),n,n,n,54.9,n,n,40.1,85.7
O=C(Nc1ccccc1N1CCN(C(=O)c2ccc(Cl)cc2)CC1)c1ccc([N+](=O)[O-])o1,62.0,n,n,55.2,n,n,n,x
Cc1cc(=O)oc2c3c(cc(OCC(=O)Nc4cccnc4)c12)OC(C)(C)CC3,n,n,n,n,n,n,x,x
Cc1ccc(CNC(=O)c2ccc(N3CCC4(CC3)CC(c3ccccc3)=NO4)c(N)c2)cc1,n,n,n,54.9,n,n,n,x
Cc1ccc2ccc(C(Nc3ccccn3)c3ccccc3)c(O)c2n1 (stereo not drawn),n,x,n,n,x,n,x,x
C=CC[C@@H](CC(=O)N(CCO)Cc1ccccc1)C(=O)N[C@@H](COC(=O)[C@@H](CC=C)Cc1ccc(F)cc1)Cc1c[nH]c2ccccc12,x,x,n,76.0,n,n,n,x
Cc1nn(Cc2c(Cl)cccc2Cl)c(Cl)c1/C=C/C(=O)OCC(=O)NCC(F)(F)F,n,n,n,79,n,n,n,x
Cc1cccc(C(=O)O/N=C(\N)c2ccc(Br)cc2)c1,n,n,n,51,n,n,n,x
CCCCn1c2ccc(C)cc2c2nnc(SCCN3CCCCC3)nc21,n,n,n,n,n,n,x,x
O=C(Cn1cnc2c(OCc3ccccc3)ncnc21)N[C@H](CO)Cc1cc2ccccc2[nH]1,x,x,n,51,n,n,n,x
CC(=O)c1sc(NC(=O)CCS(=O)(=O)c2ccc(Cl)cc2)nc1C,n,n,n,51,n,n,52,69
O=[N+]([O-])c1ccc2ncnc(Nc3ccc4c(c3)OCCO4)c2c1,n,n,n,56.3,n,n,57.7,n
CC(=O)c1c(C)[nH]c(C(=O)CSc2ncnc3sc(-c4ccccc4)cc23)c1C,n,n,n,51,x,n,n,x
SMILES,T cruzi repl,CSC inhib,CHOP UPR activ,Mdm2 MdmX PPI,Beta cell apopt,XBP1 UPR activ,Mdm2 MdmX conf,Full FLuc ctr
CC(=O)c1c(C)[nH]c(C(=O)Nc2cccc(S(=O)(=O)N3CCOCC3)c2)c1C,n,n,n,58,n,n,n,87
CCc1cc2c(=O)c(-c3ccc(F)cc3)c(C)oc2cc1OCC(=O)O,n,n,n,n,n,n,x,x
Cc1nn2c(NCCCN(C)C)c3c(nc2c1-c1ccccc1)CCCC3,n,n,n,n,n,n,x,x
COc1ccc(-c2cccc3c2NC(=O)C3=O)cc1OC,x,x,n,n,x,n,x,x
CCc1c(C)nc2ncnn2c1Nc1ccc(C)cc1,n,n,n,n,n,n,x,x
COc1ccc(CCN(C)C2CCCN(S(=O)(=O)c3ccccc3F)C2)cc1OC (stereo not drawn),n,n,n,n,n,n,x,x
COc1ccc(-c2cc(C(=O)Nc3c(C)nn(Cc4ccccc4)c3C)no2)cc1,n,n,n,63,n,n,n,x
C=CCn1c(=O)c2ccccc2n2c(Sc3nnnn3-c3ccccc3)nnc12,n,n,n,53,n,n,n,x
NNC(=O)c1cccc(Cn2cc(Br)c([N+](=O)[O-])n2)c1,n,n,n,n,n,n,x,x
CCn1cc(Cl)c(C(=O)N2N=C(c3ccc4ccccc4c3)CC2c2ccccc2O)n1 (stereo not drawn),56,n,n,69,n,n,40,57
COc1cc(C(=O)NC(C)c2ccc3ccccc3c2)cc(Cl)c1O (stereo not drawn),n,n,n,n,n,n,x,x
C[C@@H]1CN([C@H](C)CO)C(=O)Cc2cc(NS(=O)(=O)c3ccc(F)cc3)ccc2O[C@H]1CN(C)Cc1ccc(C(=O)O)cc1,x,x,n,n,n,n,x,x
O=C(Nc1ncc(Cc2ccc(SC(F)F)cc2)s1)c1ccc(OC(F)F)cc1,n,75,n,62,n,n,64,96
O=C(COC(=O)Cc1ccccc1F)NNC(=O)c1ccc([N+](=O)[O-])cc1,n,n,n,n,n,n,x,x
COc1ccc(/C=C2\COc3ccccc3C2=O)c(OC)c1,n,n,n,59.3,n,n,n,76.2
CN1CCN(c2ccc(NC(=O)c3ccc(-c4cccc([N+](=O)[O-])c4)o3)cc2)CC1,n,n,n,n,n,n,x,x
CCC(C)(C)n1nnnc1C(c1ccc(Cl)cc1)N1CCN(C)CC1 (stereo not drawn),n,n,n,n,n,n,x,x
O=C1C2C(c3ccccc3)CC=CC2[C@H](c2ccoc2)N1Cc1ccccc1 (stereo partly drawn),n,n,n,n,n,n,x,x
CCNc1nc(SCC(=O)Nc2ccc(Cl)c(Cl)c2)nc(N(C)C)n1,n,n,n,n,n,n,x,x
Cc1cc(C(=O)N/N=C/c2cc(Br)ccc2OC(=O)c2ccccc2)n[nH]1,x,n,n,51.2,100.1,n,n,n
CCCOc1ccc(/C(O)=C2\C(=O)C(=O)N(c3ccccn3)C2c2ccccc2F)cc1C (stereo not drawn),n,n,n,n,n,n,x,x
c1ccc(CNc2ncnc3ccccc23)cc1,n,n,n,n,n,n,x,x
Cc1noc(C(F)(F)F)c1C(=O)NNC(=O)c1ccccc1,n,n,n,n,n,n,x,x

# Assay outcomes: PubChem BioAssay, several laboratories
